# Sampled rows, rich in hits. Any-hit rate of the full collection: about 2.1%.
# TRPML3 ag: agonists of human TRPML3 channel; Q8TDD5; HEK293 TRPML3-YFP, Fluo-8 calcium fluorescence; 100% = the carbachol control signal; activation, % at 3 µM; 220,000 tested, 0.29% active; AID 1448;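 active = activation above its plate's cutoff, the mean activation of the plate's test wells plus 3 SD, cut at about 12% in these data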;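 note: 0% = DMSO only wells and 100% = carbachol wells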
# Target sequence (Q8TDD5 whole entry, looked up): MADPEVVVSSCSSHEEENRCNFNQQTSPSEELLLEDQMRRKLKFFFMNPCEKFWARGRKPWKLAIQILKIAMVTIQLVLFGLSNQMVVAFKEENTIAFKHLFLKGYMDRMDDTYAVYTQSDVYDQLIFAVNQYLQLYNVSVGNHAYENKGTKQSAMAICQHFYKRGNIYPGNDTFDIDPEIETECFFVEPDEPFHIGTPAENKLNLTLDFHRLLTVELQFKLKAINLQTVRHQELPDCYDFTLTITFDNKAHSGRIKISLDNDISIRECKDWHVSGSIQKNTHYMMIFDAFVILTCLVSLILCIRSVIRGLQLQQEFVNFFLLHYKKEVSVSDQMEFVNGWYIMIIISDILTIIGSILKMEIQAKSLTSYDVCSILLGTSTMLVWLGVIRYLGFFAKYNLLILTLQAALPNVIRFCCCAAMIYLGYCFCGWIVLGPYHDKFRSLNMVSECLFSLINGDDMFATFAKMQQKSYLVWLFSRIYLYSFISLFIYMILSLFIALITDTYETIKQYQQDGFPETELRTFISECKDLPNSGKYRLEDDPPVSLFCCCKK
#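 system = HEK293 cells stably carrying human TRPML3-YFP | doses = one concentration, 3 µM nominal, 0.3% DMSO | timing = dye loading 1 h 37 °C then 30 min ambient, 125 s read | detection = Fluo-8 calcium dye fluorescence, ex 470-495, em 515-575 nm | benchmarks = high control carbachol 87 µM, low control DMSO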
# CRFR2-BP antag: CRF-BP/CRF-R2 complex antagonism | HEK293 CRF-R2/CRF-BP, CRF-induced calcium fluorescence | inhibition, % at 11.8 µM | 350,000 tested, 0.59% active | AID 588475;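 active = inhibition of the ligand-induced calcium signal above about 50% at the single tested concentration, limit read from the data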
# CRFR2-BP ag: CRF-BP/CRF-R2 complex agonism; 350,000 tested, 0.46% active; activation, % at 13.2 µM; HEK293 CRF-R2/CRF-BP, calcium dye fluorescence (FLIPR); percent of saturating CRF peptide response;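 active = activation of at least 50%, plus an integration ratio under a set limit after plate pattern correction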;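 note: plate controls were neutral control wells without compound for no effect and CRF at EC100 for full effect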
# VIM-2 inhibitor: inhibitors of Pseudomonas aeruginosa VIM-2 metallo-beta-lactamase | purified VIM-2, nitrocefin hydrolysis, epi-absorbance fluorescence | inhibition, % at 5.6 µM | 290,000 tested, 0.89% active | AID 1527;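 active = inhibition above the mean of all tested compounds plus 3 SD, cutoff set per screening run, cut at about 7.5% in these data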;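 note: red hydrolysis product quenches plate fluorescence so inhibitors raise well fluorescence; 0% = enzyme with DMSO and 100% = DMSO without enzyme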
# TRPN1 ag: zebrafish TRPN1 (NompC) channel agonism; HEK293 zebrafish TRPN1-YFP, Fluo-8 calcium fluorescence; 100% = response to 87 µM carbachol; 220,000 tested, 0.18% active; activation, % at 3 µM;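 active = activation above its plate's cutoff, the mean activation of test wells on that plate plus 3 SD, cut at about 19% in these data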;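 note: 0% = DMSO alone and 100% = 87 µM carbachol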
#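 Material: zebrafish TRPN1-YFP in HEK293 cells. Doses: one dose of 3 µM, 0.3% DMSO. Incubation: dye 1 h 37 °C plus 30 min RT. Measured by: intracellular calcium fluorescence with Fluo-8.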
# IMP-1 inhibitor: blocks Pseudomonas aeruginosa IMP-1 metallo-beta-lactamase; inhibition, % at 5.6 µM; 290,000 tested, 0.45% active; purified IMP-1, nitrocefin hydrolysis, epi-absorbance fluorescence;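 active = inhibition above the mean plus 3 SD of all compounds in the same screening run, cut at about 4.5% in these data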;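 note: 0% = IMP-1 with DMSO and 100% = DMSO wells lacking enzyme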
#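 System: purified IMP-1 / Input: IMP-1 dispensed at 0.2 nM / Medium: 50 mM HEPES pH 7.1, 50 µM ZnSO4, 0.05% Brij 35 / Timing: 15 min enzyme–compound preincubation, then 25 min nitrocefin reaction, 25 °C / Technique: plate fluorescence quenching by hydrolysis product, ex 480/em 530 nm / Repeats: singlicate testing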
# The depositor's hits bear a star; x = no result shown.
SMILES,TRPML3 ag,CRFR2-BP antag,CRFR2-BP ag,VIM-2 inhibitor,TRPN1 ag,IMP-1 inhibitor
CCOC(=O)C1CCN(c2nc(C)nc3c2oc2ccccc23)CC1,x,17,8,x,x,x
COC(=O)c1cccc(NC(=O)CSc2nnc(C)o2)c1,x,30,3,-4,x,7.5*
COc1ccc(Nc2cc(C)nc3ncnn23)cc1Cl,x,19,2,9.4*,x,-5
C[C@H]1c2cccc(O)c2C(O)=C2C(=O)C3(O)C(O)=C(C(N)=O)C(=O)[C@@H](N(C)C)[C@@H]3[C@@H](O)[C@@H]21 (some centres undefined),x,7,-1,x,x,x
Cc1cc(C)nc(N2CCCC(C(=O)Nc3cccc(Cl)c3)C2)n1 (centres undefined),x,-7,1,-3,x,-3
Cc1ccnc(NC(=O)Cc2ccc(-c3ccccc3)cc2)c1,x,2,4,-2,x,12*
O=C(CSc1nnc(NC(=O)c2ccc3c(c2)OCO3)s1)NCc1ccco1,0,-8,-3,1,0,-4
COc1cc(/C=C2/SC(=S)N(CC3CCCO3)C2=O)ccc1O (centres undefined),34*,-217,151*,-1,37*,0
Cc1ccc2cccc(S(=O)(=O)N3CCCc4ccccc43)c2n1,3,-159,88*,-2,5,-4
O=C(COc1ccc2c(-c3ccccc3)cc(=O)oc2c1)NCCCn1ccnc1,x,3,-2,3,x,0
c1ccc2c(c1)oc1c(N3CCOCC3)ncnc12,0,3,5,1,1,-3
COc1cccc(N=Nc2c(N)[nH]n3c(=O)cc(-c4ccccc4)nc23)c1,-1,21,-1,2,-1,-3
COc1ccccc1CN=Cc1[nH]c2ccc(Br)c(Cl)c2c1O,1,-3,1,1,1,-2
COc1cccc(CNC(=O)c2nnn(CC(=O)Nc3cccc(C)c3)c2N)c1,x,-13,-1,-2,x,-2
C/C(CC(=O)Nc1cc(C)ccn1)=N\NC(=O)c1ccc(C(C)(C)C)cc1,x,0,0,-4,x,-1
CCN(CCn1cccn1)C(=O)C1CCC(=O)N(CC2CCCCC2)C1 (centres undefined),x,11,0,-4,x,-3
Cc1nc(SCc2ccccc2C#N)n[nH]1,x,20,-2,1,x,4.9*
CCOc1ccc(NC(=O)CN(C)C(=O)c2c(-c3ccccc3Cl)noc2C)cc1OCC,x,4,-1,x,x,x
Cn1c2nc(=O)n(-c3ccccc3)c(=O)c-2nc2c1CCCC2,x,-15,33,x,x,x
CSc1ccccc1NC(=O)C1=CC(c2ccc(C)cc2)=NS(=O)(=O)N1C,x,-22,1,-1,x,-2
Nc1nn(S(=O)(=O)c2ccccc2)cc1-c1ccc([N+](=O)[O-])cc1,0,50*,-1,0,-2,-1
O=C(Nc1nnc(-c2ccc(F)cc2)o1)c1cc(Cl)sc1Cl,1,16,91*,-1,0,-1
CCOc1ccc(NC(=S)N(Cc2ccc(N(C)C)cc2)Cc2ccco2)cc1,0,77*,-1,-5,-1,-3
COc1ccc(-c2c(C(F)(F)F)[nH]n3c(=O)cc(-c4ccccc4)nc23)cc1,1,70*,-4,-2,1,-2
O=C(CSc1nnc(NC(=O)c2ccc(F)cc2)s1)NCc1ccco1,x,-10,-1,12*,x,-1
SMILES,TRPML3 ag,CRFR2-BP antag,CRFR2-BP ag,VIM-2 inhibitor,TRPN1 ag,IMP-1 inhibitor
COc1cc(/C=C2\SC(=O)N(CC(=O)Nc3ccccc3F)C2=O)cc(Cl)c1O,x,-150,169*,-4,x,-2
O=c1cc(CSc2nnnn2-c2ccccc2)nc(Nc2ccc(F)cc2)[nH]1,0,4,-2,10.0*,2,3
Cc1cc(C)cc(Nc2cc(C)nc3nc(C)nn23)c1,0,-12,-2,22*,0,-2
C=C1c2cccc(O)c2C(O)=C2C(=O)[C@]3(O)C(O)=C(C(N)=O)C(=O)[C@@H](N(C)C)[C@@H]3[C@@H](O)[C@H]12,0,-14,3,8.6*,0,3
Nc1ccc2nc(-c3cccc(-c4nc5ccc(N)cc5[nH]4)n3)[nH]c2c1,x,24,-1,10.0*,x,-5
O=C(c1ccccc1)c1nn(-c2ccc(Cl)cc2)cc1C(=O)c1cc2ccccc2oc1=O,0,101*,9,2,0,-4
Cc1cc(Nc2ccc(Br)c(C)c2)n2nc(C)nc2n1,0,3,-4,10*,-1,-4
CCCCn1c(N)c(N(Cc2ccccc2OC)C(=O)c2c(CC)noc2C)c(=O)[nH]c1=O,x,78*,0,-2,x,-3
COc1ccc(CN2CCN(Cc3ccccc3F)CC2)cc1OC,x,13,-1,-5,x,-2
C[C@H](CO)N1C[C@H](C)[C@@H](CN(C)C)Oc2c(NS(=O)(=O)c3ccc(F)cc3)cccc2C1=O,x,8,0,x,x,x
CCN1CCN(CC(=O)Nc2ccccc2)C(=O)C1=O,0,5,0,5,0,4.6*
Cc1ccc(N=Nc2c(N)[nH]n3c(=O)cc(-c4ccccc4)nc23)cc1,0,59*,0,-2,1,-3
COc1cc2c(cc1OC)C(c1ccccc1F)NCC2 (centres undefined),x,9,-1,-2,x,-2
O=C(Nc1nnc(-c2ccc(F)cc2)o1)c1cccc([N+](=O)[O-])c1,1,6,38,-4,0,-4
COc1ccc(C(C(=O)NC2CCCCC2)N(C(=O)c2sc(C)nc2C)c2ccccc2)cc1 (centres undefined),0,-4,1,-5,1,-4
CCN1C(=O)c2cccc3c(NS(=O)(=O)c4ccc(NC(C)=O)cc4)ccc1c23,0,1,-2,-4,1,-2
COc1ccc(/C=C2\SC(=S)N(CC3CCCO3)C2=O)cc1 (centres undefined),0,3,4,2,-1,0
CCn1c(SCC(=O)N2CCOCC2)nc2c([nH]c3ccccc32)c1=O,x,9,-1,8.0*,x,-1
O=C(Cc1ccc(-c2ccccc2)cc1)Nc1ccccn1,x,10,0,-2,x,34*
Cc1ccc(S(C)(=O)=O)cc1C(=O)N1CC(C(N)=O)Oc2ccccc21 (centres undefined),x,13,2,-2,x,-3
COC1=C(Nc2ccccc2OC)C(=O)c2ccccc2C1=O,-1,-12,-1,10.0*,-4,1
COc1ccccc1CNC(=O)CCC(=O)N1CCOc2ccc(Cl)cc21,x,5,-6,-1,x,-3
